High-throughput results deposited in PubChem by several laboratories.
SENP1 FRET inh – blocks the human SENP1 SUMO protease catalytic domain. Q9P0U3. recombinant SENP1 catalytic domain, CyPet-SUMO1-YPet FRET cleavage. inhibition, % at 10 µM. actives 0.21% (n = 360,000). AID 624204;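 active means inhibition at least 30% at 10 µM, raw YFP signal under a set limit, fluorescence ratio 0.5 to 1.5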;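 further: 0% = enzyme with DMSO and 100% = no enzyme wells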
Target sequence (Q9P0U3 419-644 limits assumed): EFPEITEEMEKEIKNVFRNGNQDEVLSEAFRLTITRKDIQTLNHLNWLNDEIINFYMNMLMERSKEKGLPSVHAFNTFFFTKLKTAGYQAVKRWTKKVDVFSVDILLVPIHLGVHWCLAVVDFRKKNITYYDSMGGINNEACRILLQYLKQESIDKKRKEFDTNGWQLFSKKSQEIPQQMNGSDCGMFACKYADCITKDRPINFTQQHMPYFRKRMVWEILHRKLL
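Test system: recombinant human SENP1 catalytic domain, His6-tagged / Medium: pH 8 Tris buffer with EDTA, NaCl, BME, BSA, NP40, catalase / Also added: SUMO1 FRET substrate flanked by Cypet and Ypet, 25 nM / Times: 50 min reaction at room temperature / Signal: FRET, CFP and YFP emission / Control set: no-enzyme low control and enzyme-plus-DMSO high control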
SENP7 block – blocks the human protease SENP7; recombinant SENP7, Z-RLRGG-aminoluciferin luminescence, 40 min; Q9BQF6; inhibition, % at 5 µM; actives 1.5% (n = 330,000);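 active means inhibition above about 50% at the single test dose, limit read from the data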;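 further: plate controls were DMSO with enzyme for no effect and no enzyme buffer wells for full effect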
Target sequence (Q9BQF6 706-1050 limits assumed): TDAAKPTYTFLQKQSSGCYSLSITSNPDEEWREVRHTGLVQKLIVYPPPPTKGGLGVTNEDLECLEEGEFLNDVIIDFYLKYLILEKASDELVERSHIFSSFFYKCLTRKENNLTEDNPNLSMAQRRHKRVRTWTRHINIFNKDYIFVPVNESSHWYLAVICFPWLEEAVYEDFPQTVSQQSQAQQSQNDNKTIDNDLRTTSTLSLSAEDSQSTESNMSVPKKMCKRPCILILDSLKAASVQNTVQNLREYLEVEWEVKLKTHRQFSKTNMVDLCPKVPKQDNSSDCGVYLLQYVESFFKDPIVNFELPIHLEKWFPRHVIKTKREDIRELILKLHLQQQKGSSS
SENP8 block-1 – blocks human SENP8 cleavage of Nedd8 substrate | Q96LD8 | recombinant SENP8, Nedd8 substrate fluorescence | inhibition, % at 20 µM | actives 0.64% (n = 360,000) | AID 602440; in the data active means inhibition mostly above about 40%, no sharp cut-off; inactive means mostly below about 27%
SENP8 block-2 – blocks the human protease SENP8; inhibition, % at 10 µM; AID 2540; actives 1.2% (n = 330,000); purified SENP8, Z-RLRGG-aminoluciferin cleavage, luminescence; in the data active means inhibition above about 50%
HSP90 inh – blocks HSP90-mediated luciferase refolding in reticulocyte lysate; actives 0.91% (n = 290,000); inhibition, % at 5.6 µM; Rabbit reticulocyte lysate, luciferase refolding luminescence, 3 h;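 active means inhibition above the screen-wide mean plus 3 SD, computed separately per campaign, cut at about 16% in these data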;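 further: 0% = DMSO wells and 100% = 60 µM geldanamycin wells; inhibitors lower the luminescence because luciferase stays unfolded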
SENP6 block – blocks the human protease SENP6. Q9GZR1. Recombinant SENP6 catalytic domain, aminoluciferin luminescence. inhibition, % at 10 µM. actives 1.8% (n = 330,000). AID 2599;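 active means inhibition above about 50% at the single tested dose, limit read from the data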;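 further: plate controls were DMSO wells with enzyme for no effect and DMSO wells lacking enzyme for full effect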
HSP90 inh confirm – HSP90 inhibition, confirmation assay; shares compounds with HSP90 inh; rabbit reticulocyte lysate, luciferase refolding luminescence, 3 h; inhibition, % at 5.9 µM; actives 64% (n = 2,300); in the data active means inhibition above about 18%;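 further: 0% = vehicle wells and 100% = reference inhibitor wells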
luciferase ctr – counter-screen for HSP90 inhibitors: inhibitors of firefly luciferase; inhibition, % at 5.9 µM; shares compounds with HSP90 inh; AID 1847; actives 48% (n = 2,300); purified native firefly luciferase, luminescence;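 active means inhibition above the mean inhibition of all tested sample wells plus 3 SD, cut at about 10% in these data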;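 further: 0% = DMSO with luciferase and 100% = wells lacking luciferase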
SENP8 confirm – confirmation of human SENP8 protease inhibitors; shares compounds with SENP7 block; Recombinant SENP8, Z-RLRGG-aminoluciferin luminescence, 60 min; inhibition, % at 12.5 µM; actives 40% (n = 6,200); AID 488912;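 active means mean inhibition across replicates above about 50%, limit read from the data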
SENP6 confirm – confirmation of human SENP6 protease inhibitors | shares compounds with SENP7 block | recombinant SENP6, Z-RLRGG-aminoluciferin luminescence | inhibition, % at 12.5 µM | actives 58% (n = 6,200)
SENP7 confirm – confirmation of human SENP7 protease inhibitors; shares compounds with SENP7 block; recombinant SENP7, Z-RLRGG-aminoluciferin luminescence, 40 min; inhibition, % at 12.5 µM; actives 69% (n = 6,200)
Casp3 select – caspase-3 inhibition (SENP selectivity assay). shares compounds with SENP7 block. purified caspase-3, Z-DEVD-aminoluciferin luminescence, 60 min. inhibition, % at 12.5 µM. actives 60% (n = 6,200). AID 488918;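 active means mean inhibition above about 50%, limit read from the data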;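 further: plate controls were enzyme with DMSO for no effect and wells without caspase-3 for full effect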
Target sequence (P42574 28-227 limits assumed): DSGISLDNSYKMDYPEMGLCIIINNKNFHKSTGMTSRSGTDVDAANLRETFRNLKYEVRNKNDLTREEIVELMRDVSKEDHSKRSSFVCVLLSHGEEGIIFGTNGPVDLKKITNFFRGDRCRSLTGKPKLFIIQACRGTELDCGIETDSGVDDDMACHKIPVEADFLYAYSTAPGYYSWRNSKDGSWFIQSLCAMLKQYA
Luc interf – interferes with luciferase luminescence in SENP counter-screen. shares compounds with SENP7 block. Pre-incubated SENP8/Z-RLRGG-aminoluciferin, luciferase luminescence interference. inhibition, % at 12.5 µM. actives 39% (n = 6,200). AID 488919;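 active means mean inhibition above about 50% when retested at one dose, limit read from the data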;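 further: plate controls were DMSO wells with completed reaction for no effect and substrate without enzyme for full effect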
* hit, by the source's call; i = inactive; x = not tested or not shown. An excerpt weighted towards active compounds, which were near 2.9% of everything screened.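 How the source made its calls, unless noted: active means mean inhibition above about 50% in the one-dose retest (limit read from the data); inactive means the rest.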

SMILES | SENP1 FRET inh | SENP7 block | SENP8 block-1 | SENP8 block-2 | HSP90 inh | SENP6 block | HSP90 inh confirm | luciferase ctr | SENP8 confirm | SENP6 confirm | SENP7 confirm | Casp3 select | Luc interf
CC(C)(CNC(=O)c1ccc(-c2ccccc2Cl)o1)N1CCOCC1 | 1.1 | -1.2 | 22.4 | -5.0 | x | 2.8 | x | x | x | x | x | x | x
Cc1ccc(Nc2nc(N)c3ccccc3n2)cc1C | 0.4 | 91.8* | -100.6 | 93.2* | 26.3* | -10.0 | 53.5* | 36.8* | 94.5* | 95.5* | 100.7* | 93.6* | 96.0*
CC1CCN(C(=O)c2cc3c(ccc4ccccc43)o2)CC1 | -1.1 | 90.4* | 8.1 | 89.0* | 24.6* | 92.8* | 48.9* | 34.2* | 89.0* | 89.6* | 98.5* | 78.3* | 76.2*
O=C(O)c1cc(N/N=C/c2ccncc2)ccc1Cl | -0.4 | 41.2 | -207.8 | 37.2 | 24.9* | 60.3* | 61.7* | 10.4* | 58.1* | 54.1* | 84.7* | 24.6 | 72.2*
C[C@@H]1CN([C@@H](C)CO)C(=O)c2cccc(NC(=O)c3nc4ccccc4s3)c2O[C@@H]1CN(C)CC1CC1 | -1.7 | 1.9 | -28.3 | 4.8 | x | -2.0 | x | x | x | x | x | x | x
Cc1nn(C)c(C)c1CN(C(=O)C1CCC(=O)N(C2CCCCCC2)C1)C(C)C (centres undefined) | 1.2 | 13.4 | 0.3 | -4.5 | -7.8 | -17.6 | x | x | x | x | x | x | x
Nc1nonc1-c1noc(COc2ccccc2Cl)n1 | -79.5 | 27.9 | 28.0 | 7.6 | 3.5 | 35.0 | x | x | x | x | x | x | x
Cc1onc(C(=O)Nc2ccc(OC(F)(F)F)cc2)c1[N+](=O)[O-] | 5.5 | 5.7 | 4.0 | 0.9 | -0.1 | -5.7 | x | x | x | x | x | x | x
Cc1ccc(-c2cc(C(=O)Nc3cc(C)ccc3O)no2)cc1 | -0.2 | x | 7.1 | x | 3.6 | x | x | x | x | x | x | x | x
Oc1cccc(/C=N/N=C/c2cccc(O)c2O)c1O | 4.4 | 93.7* | 20.4 | 91.7* | 25.1* | 96.2* | 70.6* | 73.8* | 93.9* | 94.0* | 100.4* | 92.4* | 27.3
O=C(Nc1nccs1)c1sc2ccccc2c1Cl | 3.0 | 70.7* | -88.5 | 75.3* | 23.5* | 87.7* | 50.5* | 44.7* | 1.8 | 58.2* | 90.9* | 69.6* | 6.9
COc1cccc(NC(=O)C2CCN(C(=O)[C@@H]3Cc4ccccc4CN3C(=O)OC(C)(C)C)CC2)c1 | 1.2 | -12.0 | 1.6 | -15.2 | 2.3 | -6.9 | x | x | x | x | x | x | x
Cc1ccc(/C(N)=N/OC(=O)/C=C/c2ccccc2)cc1 | 2.7 | -0.3 | 7.1 | -5.2 | -0.2 | 12.1 | x | x | x | x | x | x | x
N#CCCN(C(=O)COC(=O)C12CC3CC(CC(O)(C3)C1)C2)c1ccc(F)cc1 | 0.4 | -7.8 | 7.0 | -11.7 | x | 0.1 | x | x | x | x | x | x | x
CCN(CC)c1ccc(NC(=O)c2ccc(S(=O)(=O)N3CCOCC3)cc2)cc1 | 3.3 | -1.6 | 23.8 | 0.2 | x | 6.9 | x | x | x | x | x | x | x
S=C(Nc1cccc2ccccc12)Nc1cccc2ccccc12 | -25.7 | x | i | x | x | x | x | x | x | x | x | x | x
CS(=O)(=O)c1ccc(-c2cn3cc(C(=O)O)ccc3n2)cc1 | 1.4 | 57.7* | -388.6 | 54.9* | 63.2* | 60.0* | 74.6* | 3.0 | 9.8 | 66.3* | 85.5* | 36.0 | 56.1*
CCOc1cc(N2CCOCC2)c(OCC)cc1NC(=O)C(NC(=O)c1c(F)cccc1F)C(C)C (centres undefined) | 1.2 | x | 5.5 | x | x | x | x | x | x | x | x | x | x
Cc1cc(C)c(C(=O)NC2CCCc3c2cnn3-c2ccc(C)c(C)c2)c(=O)[nH]1 (centres undefined) | 0.2 | -6.9 | -92.2 | -1.8 | 0.7 | -6.3 | x | x | x | x | x | x | x
COC(=O)c1sccc1N/N=C/c1ccc(OC)c(OC)c1OC | -1.5 | 3.2 | -404.8 | 2.3 | -5.5 | 20.8 | x | x | x | x | x | x | x
COc1ccc(-c2nc3ccccc3[nH]2)cc1 | 2.9 | 97.4* | -25.2 | 95.5* | 19.9* | 93.9* | 46.7* | 32.8* | 95.9* | 98.2* | 102.8* | 98.0* | 96.4*
C/C(=N\NC(=O)c1ccccc1O)c1cccs1 | -40.8 | 60.7* | -35.6 | 18.2 | 23.4* | 0.8 | 40.3* | 44.3* | 50.4* | 45.1 | 77.6* | 85.1* | 57.5*
COc1ccc(-c2cc(NC=O)c3ncc(-c4cnn(C)c4)n3c2)cc1 | -30.6 | x | -467.7 | x | x | x | x | x | x | x | x | x | x
Clc1ccc2nc(-c3ccc4c(c3)OCO4)cn2c1 | -0.4 | 79.3* | -416.4 | 78.2* | 23.6* | 75.4* | 72.9* | 70.9* | 28.8 | 86.0* | 69.7* | 63.8* | 11.1
COC(=O)c1nccnc1N | -3.2 | x | -486.3 | x | x | x | x | x | x | x | x | x | x
SMILES | SENP1 FRET inh | SENP7 block | SENP8 block-1 | SENP8 block-2 | HSP90 inh | SENP6 block | HSP90 inh confirm | luciferase ctr | SENP8 confirm | SENP6 confirm | SENP7 confirm | Casp3 select | Luc interf
O=C(Nc1ccc(Br)cc1F)c1ccc2c(c1)OCCO2 | 1.0 | 86.3* | 3.1 | 80.3* | 54.5* | 89.5* | 50.0* | 41.0* | -2.6 | 86.4* | 98.1* | 83.8* | 18.9
COc1ccc(C(=O)/C=C/c2ccccc2F)c(OC(=O)c2ccc([N+](=O)[O-])cc2)c1 | 3.5 | -8.3 | 25.0 | 27.7 | 18.2* | 60.4* | 36.6* | -22.5 | 13.0 | 9.7 | -6.5 | 8.0 | 3.9
COc1ccccc1N=Nc1nc(-c2ccccc2)c(-c2ccccc2)[nH]1 | 17.3 | x | 29.4 | x | 0.2 | x | x | x | x | x | x | x | x
Cc1ccc(NC(=O)c2cnn(-c3ccccc3)c2C)cc1C | -0.5 | 89.9* | 16.2 | 76.8* | 43.8* | 84.7* | 64.0* | 58.5* | 4.9 | 85.9* | 97.0* | 80.0* | 40.1
Cc1ccc(-c2nc(-c3nccc4ccccc34)oc2-c2ccccc2)cc1 | -136.4 | 80.5* | -308.8 | 47.7 | 22.8* | 69.5* | 41.1* | 46.5* | 47.8 | 50.5* | 83.8* | 84.0* | 72.2*
COc1ccc2oc(C(=O)N3CCc4ccccc43)c(C)c2c1 | -7.7 | 99.9* | 3.3 | 95.7* | 22.7* | 95.8* | 59.1* | 46.5* | 71.7* | 88.2* | 95.7* | 84.9* | 17.3
O=C(NC(=O)c1ccccc1)Nc1ccccc1 | 2.0 | 93.3* | 5.8 | 76.6* | 63.5* | 83.4* | 59.5* | 47.2* | 5.1 | 26.8 | 50.5* | 45.5 | 19.3
